# sPLA2-III inh: Inhibits HGIII-sPLA2 liposome hydrolysis, primary screen | QFRET BODIPY PC-A2 liposome hydrolysis, fluorescence | inhibition, % at 12.2 µM | hit rate 0.56% among 370,000 | Q9NZ20;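 active = inhibition above mean plus 3 SD of compounds lying within the high and low control bounds, cut at about 19% in these data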
# procasp7 counter: counter-screen for procaspase-3 activators: activators of human procaspase-7; hit rate 0.093% among 330,000; recombinant procaspase-7, Ac-DEVD-pNA absorbance 405 nm; D23A/D198A/D206A triple mutant, cannot self-cleave; scale: DMSO 0, 5 µM enzyme 100; P55210; AID 463210; activation, % at 8.5 µM;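 active = percent activation above the screen-wide mean plus 3 SD, cut at about 25% in these data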
#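 System: Uncleavable procaspase-7 mutant enzyme; Amount: 2 µM procaspase-7 mutant as dispensed; Schedule: 1 h compound preincubation, 2 h substrate cleavage, 25 °C; Measured by: 405 nm absorbance of p-nitroaniline; Evaluation: percent activation from buffer-corrected 0–120 min absorbance change; Control set: low DMSO alone, high DMSO plus 5 µM PC-7.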
# procasp3 activ: activates human procaspase-3; AID 463141; P42574; hit rate 0.11% among 330,000; activation, % at 8.5 µM; recombinant procaspase-3 D3A, Ac-DEVD-pNA absorbance 405 nm;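 active = activation above the mean of all tested compounds plus 3 SD, cut at about 21% in these data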
#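 Assay system – Procaspase-3 D3A mutant, all three cleavage aspartates alanine · Controls – DMSO-only low control, 5 µM PC-3 D3A high control · Schedule – 1 h compound preincubation, 2 h substrate hydrolysis at 25 °C · Signal – 405 nm absorbance of p-nitroaniline, reads at 0 and 120 min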
# PLC-beta3 inh: inhibitors of human phospholipase C beta3; inhibition, % at 12.2 µM; AID 720704; Q01970; Purified PLC-beta3, fluorogenic substrate, fluorescence; hit rate 0.18% among 370,000; in the data active = inhibition above about 11%
# Target sequence (Q01970 whole entry, looked up): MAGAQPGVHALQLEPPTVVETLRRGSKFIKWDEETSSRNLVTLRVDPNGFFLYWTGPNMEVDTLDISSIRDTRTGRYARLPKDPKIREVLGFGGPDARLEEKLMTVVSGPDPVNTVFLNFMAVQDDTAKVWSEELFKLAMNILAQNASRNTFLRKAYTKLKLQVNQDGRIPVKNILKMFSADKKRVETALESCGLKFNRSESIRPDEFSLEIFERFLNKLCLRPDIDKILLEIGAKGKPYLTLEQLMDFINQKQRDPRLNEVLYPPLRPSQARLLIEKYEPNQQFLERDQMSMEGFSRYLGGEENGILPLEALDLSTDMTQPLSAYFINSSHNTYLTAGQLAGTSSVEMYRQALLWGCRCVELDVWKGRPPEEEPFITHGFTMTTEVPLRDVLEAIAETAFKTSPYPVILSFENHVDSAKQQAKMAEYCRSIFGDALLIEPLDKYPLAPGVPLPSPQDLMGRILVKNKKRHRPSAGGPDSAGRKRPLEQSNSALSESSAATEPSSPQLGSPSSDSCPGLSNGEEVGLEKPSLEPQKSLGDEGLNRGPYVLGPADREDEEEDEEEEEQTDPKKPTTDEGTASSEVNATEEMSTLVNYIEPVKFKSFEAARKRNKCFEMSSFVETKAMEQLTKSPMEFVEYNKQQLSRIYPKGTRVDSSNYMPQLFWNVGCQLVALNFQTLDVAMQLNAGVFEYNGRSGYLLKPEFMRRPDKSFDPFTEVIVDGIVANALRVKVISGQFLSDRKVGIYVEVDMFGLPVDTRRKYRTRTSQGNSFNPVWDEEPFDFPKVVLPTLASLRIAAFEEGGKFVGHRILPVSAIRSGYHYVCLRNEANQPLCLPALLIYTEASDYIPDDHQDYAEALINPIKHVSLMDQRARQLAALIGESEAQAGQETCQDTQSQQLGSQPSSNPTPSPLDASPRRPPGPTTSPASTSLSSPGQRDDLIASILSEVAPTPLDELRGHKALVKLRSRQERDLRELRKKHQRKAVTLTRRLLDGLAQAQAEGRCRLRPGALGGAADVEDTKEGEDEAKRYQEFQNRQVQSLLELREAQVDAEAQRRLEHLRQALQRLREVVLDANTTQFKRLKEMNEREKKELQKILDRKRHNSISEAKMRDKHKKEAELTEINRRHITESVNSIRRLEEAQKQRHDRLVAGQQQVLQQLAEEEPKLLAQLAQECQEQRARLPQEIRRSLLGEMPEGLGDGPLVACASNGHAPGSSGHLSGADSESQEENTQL
# PLCg1 inh: inhibitors of human phospholipase C gamma1. P19174. inhibition, % at 12.2 µM. AID 720700. purified PLC-gamma1, fluorogenic substrate, fluorescence. hit rate 0.84% among 370,000
# PLCgamma1 ctr: PLC-gamma1 inhibition, counter-screen for PLC-beta3 hits | shares compounds with PLCg1 inh | purified PLC-gamma1, fluorogenic substrate, fluorescence | inhibition, % at 12.3 µM | hit rate 3.1% among 3,300
# PLCb3 confirm: confirmation of human PLC-beta3 inhibitors; shares compounds with PLCg1 inh; purified PLC-beta3, fluorogenic substrate fluorescence; inhibition, % at 12.3 µM; hit rate 1% among 3,300; AID 743261; in the data active = inhibition above about 11%
# Hits are given with their value; i = inactive; nt = no result shown. Shown are actives, neighbours in structure and some others; about 1.6% of the full set was active somewhere. Rule as the data show it, unless noted: active = inhibition above about 9.5%; inactive = the rest.
SMILES,sPLA2-III inh,procasp7 counter,procasp3 activ,PLC-beta3 inh,PLCg1 inh,PLCgamma1 ctr,PLCb3 confirm
O=C(NC(=S)Nc1ccc(F)cc1)c1ccc2c(c1)OCCO2,i,i,i,i,i,nt,nt
CC(C)(C)C1CCC(=O)N(CCSc2ccccc2)CC1 (stereo unspecified),i,i,i,i,13,i,i
Cc1c(Cc2ccccc2)sc(/N=C/c2ccc3ccccc3c2)c1C(N)=O,nt,i,i,nt,nt,nt,nt
NC(c1ccccc1)c1csc(Nc2ccc(C(F)(F)F)cn2)n1 (stereo unspecified),i,nt,nt,i,i,nt,nt
NC(=O)c1ccc(-n2nnnc2SCC(=O)Nc2ccc(F)cc2)cc1,i,i,i,i,i,nt,nt
O=C(NC1CCCCN(Cc2ccc(OC(F)(F)F)cc2)C1=O)c1cccc(F)c1 (stereo unspecified),i,nt,nt,i,i,nt,nt
O=C(Cc1ccc([N+](=O)[O-])cc1)Oc1ccccc1,i,nt,nt,i,9.7,i,i
CCCCc1n[nH]c(=S)n1Cc1ccccc1,i,i,i,i,i,nt,nt
CCn1cc(C(=O)OC)c(=O)c2cc(S(=O)(=O)N(C)C3CCCCC3)ccc21,i,i,i,i,i,nt,nt
CCC(C)Nc1nc2c(c(=O)[nH]c(=O)n2C)n1CCC(C)C (stereo unspecified),i,i,i,10.8,10.5,i,i
CC1(C(=O)NCc2ccco2)Cc2c(-c3ccc(C(N)=O)cc3)ccnc2O1 (stereo unspecified),i,nt,nt,i,i,nt,nt
O=C(NCc1cccc(C(F)(F)F)c1)c1cc(Cl)ccc1Cl,i,i,i,i,i,nt,nt
O=[N+]([O-])c1cccc2nc3ccccc3c(NCCCn3ccnc3[N+](=O)[O-])c12,i,nt,nt,i,i,nt,nt
O=C(Nc1cccc2ccccc12)c1ccccc1,i,i,i,i,10,i,i
Cc1cccc(CN2CCSc3sccc3C2=O)c1,i,i,i,i,12.5,i,i
Cc1ccc(-n2c(=S)[nH]c3nc4c(cc3c2=O)COC(C)(C)C4)cc1,i,i,i,i,i,nt,nt
CCC(=O)Nc1c(C(=O)Nc2cccc(OC)c2)oc2ccccc12,i,i,i,i,i,nt,nt
Cn1c(SC/C=C/c2ccccc2)nnc1-c1cccnc1,i,nt,nt,i,12,i,i
Cc1ccc(C(=O)OCC(=O)Nc2ccccc2C(F)(F)F)cc1S(=O)(=O)N1CCCCC1,i,nt,nt,i,9.8,i,i
O=C(COC(=O)c1n[nH]c2ccccc12)Nc1ccc(S(=O)(=O)N2CCCC2)cc1,i,i,i,i,11,i,i
CN(C)c1ccc(C=NC(CO)C(O)c2ccc([N+](=O)[O-])cc2)cc1 (stereo unspecified),i,i,i,i,i,nt,nt
O=C(CCNC(=O)c1ccc([N+](=O)[O-])cc1)Nc1cccc(S(=O)(=O)N2CCCCCC2)c1,i,i,i,i,i,nt,nt
Cc1ccc(NC(=O)CSCC(=O)N(CCC(C)C)c2c(N)n(Cc3ccccc3)c(=O)[nH]c2=O)cc1,i,nt,nt,i,i,nt,nt
CCC(=NNc1ccc([N+](=O)[O-])cc1[N+](=O)[O-])c1ccccc1,i,nt,nt,i,i,nt,nt
COC(=O)CN1CCN(C(=O)c2nocc2C)CC1,i,nt,nt,i,i,nt,nt
SMILES,sPLA2-III inh,procasp7 counter,procasp3 activ,PLC-beta3 inh,PLCg1 inh,PLCgamma1 ctr,PLCb3 confirm
CCOC(=O)c1ccc(NCc2cccnc2)cc1,i,i,i,i,i,nt,nt
O=C(O)CCCNS(=O)(=O)c1ccc(F)cc1,i,i,i,i,9.7,i,i
OC(c1ccccc1)(c1ccccc1)C1CCN(CCCNc2ccccc2F)CC1,i,nt,nt,i,i,nt,nt
CCC1CCCCN1CCCNC(=O)c1cn(C)c2ccc(S(=O)(=O)N(C)C3CCCCC3)cc2c1=O (stereo unspecified),i,i,i,i,12,i,i
C[C@@H]1CCC(=O)N(CC[C@H](Oc2ccccc2)c2ccccc2)CC1,i,i,i,i,13,i,i
O=C(CSc1nnc(C2CCCCC2)o1)Nc1ccccc1Cl,i,i,i,i,i,nt,nt
CC(=O)N=c1sc(C(C)(C)C)c(C)n1C,i,i,i,i,9.8,i,i
COc1ccc(S(=O)(=O)N(C)CC(=O)Nc2ccc(F)cc2)cc1,i,i,i,11,i,i,i
CCOC(=O)Cc1csc(SCC(=O)Nc2cccc(Cl)c2)n1,i,i,i,i,14,i,i
O=c1c2ccccc2nc(SCCN2CCCCC2)n1CCc1ccccc1,i,i,i,i,i,nt,nt
Cc1ccccc1C(=O)NCCCc1ccccc1,i,i,i,i,11,i,i
COc1ccc(C2C(C(=O)NCc3ccccn3)CCC(=O)N2c2cc(OC)c(OC)c(OC)c2)cc1 (stereo unspecified),i,i,i,i,10,i,i
COc1ccc2c(c1)OC(O)(C(F)F)CC2=O (stereo unspecified),i,i,i,i,12,i,i
C[C@H]1CN([C@@H](C)CO)C(=O)CCCn2nncc2CO[C@@H]1CN(C)C(=O)c1ccccc1,i,nt,nt,i,i,nt,nt
CN(Cc1ccccc1)C(=O)COC(=O)c1ccccc1SCC(=O)N1CCCC1,i,nt,nt,i,i,nt,nt
COC(=O)C1=C(C)N(Cc2cccc(C(F)(F)F)c2)C(=NCc2ccc(C(F)(F)F)cc2)NC1c1ccc(C(F)(F)F)cc1 (stereo unspecified),i,nt,nt,i,13,i,i
CC(C)[C@@H]1CC[C@@H](C)C[C@H]1OC(=O)C[n+]1cc(-c2ccc(Cl)cc2)n2c1CCCCC2,i,i,i,i,11.5,i,i
COc1cccc(C2(O)CCN(C(=O)C3CCC3)CC2)c1,i,i,i,i,12,i,i
O=C(c1ccc2c(=O)n(Cc3ccccc3Cl)c(=S)[nH]c2c1)N1CCOCC1,i,i,i,i,i,nt,nt
CCOC(=O)c1ncn2c1C(=O)OC2(C)C,i,i,i,i,15,i,i
CN1CCC(NC(=O)c2ccncc2)CC1,i,i,i,i,i,nt,nt
CCOc1ccccc1N/C=C(\C#N)c1nc2ccccc2n1C,i,i,i,i,9.6,i,i
Cc1cc(C(=O)N/N=C/C=C/c2cccc([N+](=O)[O-])c2)n[nH]1,i,i,i,i,11,i,i
Cc1cc[n+](-c2[nH]c(=O)sc2/C=N/N=C(\[O-])c2ccncc2)cc1,i,i,i,i,11.3,i,i
CN(C)S(=O)(=O)c1ccc(Cl)c(C(=O)OCC(=O)NNC(=O)c2cccs2)c1,i,i,i,i,i,nt,nt

# Source: PubChem
